ChEMBL document CHEMBL3997797 (J Med Chem, 2017)

Legend:
[1] = biological target: T1, Liver carboxylesterase 1 (Homo sapiens, UniProt P23141); experiment: Inhibition of human liver CES1 expressed in baculovirus infected sf9 cells using o-nitrophenyl acetate as substrate monitored at 15 secs interval for 5 mins
T1 sequence (P23141 whole entry): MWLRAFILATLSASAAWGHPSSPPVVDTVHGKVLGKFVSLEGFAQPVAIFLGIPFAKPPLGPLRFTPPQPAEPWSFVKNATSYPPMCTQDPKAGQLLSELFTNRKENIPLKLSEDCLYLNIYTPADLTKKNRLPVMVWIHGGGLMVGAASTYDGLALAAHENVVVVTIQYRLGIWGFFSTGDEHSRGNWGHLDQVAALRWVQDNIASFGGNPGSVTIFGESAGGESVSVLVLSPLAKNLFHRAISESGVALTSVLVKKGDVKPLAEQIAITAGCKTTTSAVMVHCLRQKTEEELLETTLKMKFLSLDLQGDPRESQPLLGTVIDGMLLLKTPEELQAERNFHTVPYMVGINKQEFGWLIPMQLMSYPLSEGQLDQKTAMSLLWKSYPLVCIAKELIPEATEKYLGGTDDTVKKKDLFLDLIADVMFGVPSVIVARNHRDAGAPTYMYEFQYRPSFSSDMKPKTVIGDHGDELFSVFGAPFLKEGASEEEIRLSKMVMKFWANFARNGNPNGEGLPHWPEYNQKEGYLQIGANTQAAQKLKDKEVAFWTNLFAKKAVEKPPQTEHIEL
Procedure, shortened: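 Purified hCE1 secreted from baculovirus-infected Sf9 cells, isolated from serum-free medium by preparative isoelectric focusing and chromatography. o-NPA hydrolysis measured with at least 8 inhibitor concentrations, each point in quadruplicate. Fractional inhibition fitted to a general partial-inhibition model (α 0 to ∞, β 0 to 1). The best model was chosen by r2 and Akaike's information criterion, and Ki was calculated from that model.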

[2] = biological target: T2, CES1 (liver carboxylesterase 1) (Homo sapiens, UniProt P23141); experiment: Inhibition of human liver CES1 expressed in U373MG cells assessed as oseltamivir carboxylate formation at 5 uM using oseltamivir as substrate preincubated for 30 mins followed by compound washout and subsequent compound/substrate addition measured after 30 mins by UPLC-MS method relative to control; assay type: cell-based; set-up: scale not given: the % may be the effect or the level left; details: U373MG cells expressing human liver CES1, probe oseltamivir, read-out: Activity
T2 sequence (P23141 whole entry): T1 sequence (P23141 whole entry)
Procedure, shortened: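 U373MG cells expressing hCE1 (1 x 10^5/well) attached overnight. They were pretreated 30 min with 5 µM inhibitor, then media was replaced with fresh media containing 20 µM oseltamivir plus 5 µM inhibitor for 30 min. Media was mixed with an equal volume of acetonitrile and metabolites were quantified by UPLC-MS. Run in duplicate with DMSO control.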

[3] = biological target: Acetylcholinesterase (Homo sapiens) (UniProt P22303); experiment: Inhibition of human AChE at 10 uM using acetylthiocholine as substrate by spectrophotometric method relative to control
Chain of Acetylcholinesterase (Homo sapiens) (P22303 whole entry): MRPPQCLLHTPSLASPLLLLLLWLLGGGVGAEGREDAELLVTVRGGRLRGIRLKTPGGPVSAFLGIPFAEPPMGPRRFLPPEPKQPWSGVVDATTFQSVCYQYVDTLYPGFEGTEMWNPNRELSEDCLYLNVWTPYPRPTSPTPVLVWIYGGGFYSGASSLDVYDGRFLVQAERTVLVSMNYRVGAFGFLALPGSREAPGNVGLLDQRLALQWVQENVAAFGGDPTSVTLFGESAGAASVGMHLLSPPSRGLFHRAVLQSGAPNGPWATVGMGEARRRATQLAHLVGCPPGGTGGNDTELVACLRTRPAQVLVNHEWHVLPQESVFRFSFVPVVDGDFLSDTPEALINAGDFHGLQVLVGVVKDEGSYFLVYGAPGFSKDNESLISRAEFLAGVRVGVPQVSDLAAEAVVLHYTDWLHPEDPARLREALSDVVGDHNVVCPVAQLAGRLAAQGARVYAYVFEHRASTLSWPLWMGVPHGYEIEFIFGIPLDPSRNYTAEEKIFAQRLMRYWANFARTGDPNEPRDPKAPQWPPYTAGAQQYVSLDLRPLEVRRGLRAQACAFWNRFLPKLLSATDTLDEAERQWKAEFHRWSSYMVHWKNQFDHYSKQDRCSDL

[4] = organism: Homo sapiens; experiment: Selectivity ratio of Ki for human intestinal CES2 to Ki for human liver CES1
[5] = biological target: T3, CES2 (cocaine esterase) (Homo sapiens, UniProt O00748); experiment: Inhibition of human intestinal CES2 expressed in baculovirus infected sf9 cells at 10 uM using o-nitrophenyl acetate as substrate monitored at 15 secs interval for 5 mins relative to control; details: probe o-nitrophenyl acetate
T3 sequence (O00748 whole entry): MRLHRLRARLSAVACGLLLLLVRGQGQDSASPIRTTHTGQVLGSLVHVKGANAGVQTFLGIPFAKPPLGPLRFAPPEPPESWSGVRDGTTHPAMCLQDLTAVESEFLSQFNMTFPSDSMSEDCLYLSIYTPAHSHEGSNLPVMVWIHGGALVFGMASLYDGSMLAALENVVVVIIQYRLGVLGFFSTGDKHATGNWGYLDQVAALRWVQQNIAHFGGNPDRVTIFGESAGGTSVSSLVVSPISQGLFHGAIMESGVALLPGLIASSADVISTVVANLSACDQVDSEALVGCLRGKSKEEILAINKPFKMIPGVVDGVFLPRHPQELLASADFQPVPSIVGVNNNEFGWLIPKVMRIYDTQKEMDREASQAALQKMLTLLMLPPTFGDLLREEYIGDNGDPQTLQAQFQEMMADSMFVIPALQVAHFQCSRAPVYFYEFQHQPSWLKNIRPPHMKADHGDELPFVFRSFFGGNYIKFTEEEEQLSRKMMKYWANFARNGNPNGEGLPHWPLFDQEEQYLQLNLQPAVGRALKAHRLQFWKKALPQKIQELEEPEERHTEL

[6] = biological target: T4, Cocaine esterase (Homo sapiens, UniProt O00748); experiment: Inhibition of human intestinal CES2 expressed in baculovirus infected sf9 cells using o-nitrophenyl acetate as substrate monitored at 15 secs interval for 5 mins
T4 sequence (O00748 whole entry): T3 sequence (O00748 whole entry)

[7] = biological target: T1, Liver carboxylesterase 1; experiment: Inhibition of human liver CES1 expressed in baculovirus infected sf9 cells using oseltamivir as substrate
[8] = system: U373 MG; experiment: Growth inhibition of human U373MG cells after 72 hrs; assay type: cell-based, U-373MG ATCC
[9] = biological target: T3, CES2 (cocaine esterase); experiment: Inhibition of human intestinal CES2 expressed in U373MG cells assessed as 7-ethyl-10-hydroxycamptothecin formation at 5 uM using irinotecan as substrate preincubated for 1 hr followed by substrate addition measured after 5 mins by HPLC method relative to control; assay type: cell-based; set-up: scale not given: the % may be the effect or the level left; details: U373MG cells expressing human intestinal CES2, probe irinotecan, read-out: Activity
[10] = Drug metabolism in DMSO/sodium phosphate buffer assessed as tautomerization at pH 3 to 11 by UV-spectroscopic method; assay type: physicochemical
Procedure, shortened: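 UV absorbance spectra recorded in aqueous 20% DMSO:80% 200 mM sodium phosphate buffer across a range of pH values to follow tautomeric form.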

[11] = system: U373 MG; experiment: Cytotoxicity against human U373MG cells assessed as cell viability after 30 mins relative to control; assay type: cell-based; details: u-373mg atcc, 0.5 h
[12] = biological target: T2, CES1 (liver carboxylesterase 1); experiment: Inhibition of human liver CES1 expressed in baculovirus infected sf9 cells at 10 uM using o-nitrophenyl acetate as substrate monitored at 15 secs interval for 5 mins relative to control; details: probe o-nitrophenyl acetate
Procedure, shortened: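 Purified secreted hCE1 from Sf9 culture medium, isolated by isoelectric focusing and chromatography. Inhibitor tested at a single concentration of 10 µM against o-NPA hydrolysis. Read-out is percent inhibition.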

Structure (SMILES)	Ki [1]	activity at 0.5 h, 5 µM [2]	inhibition [3]	Ratio Ki [4]	inhibition at 5 min, 10 µM [5]	Ki [6]	Ki [7]	IC50 [8]	activity at 5 min, 5 µM [9]	Drug metabolism [10]	Activity [11]	inhibition at 5 min, 10 µM [12]
Cc1ccc(OC2=CC(=O)C(=O)c3ccccc32)cc1	4.44 nM	13%	8%									
CN(C1=CC(=O)C(=O)c2ccccc21)c1ccc(I)cc1	400 to 408 nM		31%	4 to 11	83%	284 nM	148 nM					
O=C1C=C(Oc2ccc(I)cc2)c2ccccc2C1=O	4.7 nM		25%									
COc1ccc(OC2=CC(=O)C(=O)c3ccccc32)cc1	17.8 nM	14%	18%									
O=C1C=C(Oc2ccc(Br)cc2)c2ccccc2C1=O	14.3 nM	47%	26%									
CN(C1=CC(=O)C(=O)c2ccccc21)c1ccccc1	90 nM	8%	3%		33%		32.1 nM	12800 nM	77%	Metabolite_Notdetected	99%	
COc1ccc(NC2=CC(=O)C(=O)c3ccccc32)cc1			5%		12%							26%
COc1ccc(N(C)C2=CC(=O)C(=O)c3ccccc32)cc1	81.6 nM	6%	1%		7%		17.7 nM		77%			
Cc1ccc(N(C)C2=CC(=O)C(=O)c3ccccc32)cc1	11.1 nM	2%	3%		25%		4.9 nM	4600 nM	93%		100%	
CN(C1=CC(=O)C(=O)c2ccccc21)c1ccc(F)cc1	163 nM	1%	1%		19%		37.6 nM	3900 nM	92%	Metabolite_Notdetected	96%	
O=C1C=C(Nc2ccc(F)cc2)c2ccccc2C1=O			21%		14%							40%
O=C1C=C(Oc2ccc(F)cc2)c2ccccc2C1=O	45.3 nM	25%	22%							Metabolite_Notdetected		
CN(C1=CC(=O)C(=O)c2ccccc21)c1ccc(Cl)cc1	19.2 nM	5%	4%		30%		12.9 nM		91%			
O=C1C=C(Nc2ccc(I)cc2)c2ccccc2C1=O			16%		10%							41%
O=C1C=C(Nc2ccc(Cl)cc2)c2ccccc2C1=O			23%		22%							33%
CN(C1=CC(=O)C(=O)c2ccccc21)c1ccc(Br)cc1	16.1 nM	19%	12%	4 to 11		1840 nM	17.2 nM		89%			
O=C1C=C(Nc2ccccc2)c2ccccc2C1=O			5%		12%					Metabolite_Detected		30%
Cc1ccc(NC2=CC(=O)C(=O)c3ccccc32)cc1			17%		15%							44%
O=C1C=C(Oc2ccccc2)c2ccccc2C1=O	23.8 nM	19%	11%							Metabolite_Notdetected		
O=C1C=C(Oc2ccc(Cl)cc2)c2ccccc2C1=O	18.9 nM	20%	31%									
CC1(C)CCC2=C(O1)c1ccccc1C(=O)C2=O [LAPACHONE]	1220 nM	12%	10%									
O=C1C=C(Nc2ccc(Br)cc2)c2ccccc2C1=O			16%		12%							26%
